Assay outcomes (PubChem BioAssay)
An excerpt weighted towards active compounds, which were near 3.4% of everything screened.
Cdc25B inh = inhibitors of human Cdc25B phosphatase; P30305; AID 368; recombinant Cdc25B, OMFP fluorescence Ex485/Em525; 65,000 tested, 0.1% active; inhibition, %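 (compounds tested at 10 µM final in the well)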; in the data active = inhibition above about 50%
SF1 activator = activates the human nuclear receptor SF-1; Q13285; CHO-K1 Gal4-SF-1 LBD luciferase reporter; % increase over DMSO SF-1-specific signal; activation, % at 10 µM; 65,000 tested, 1.9% active; AID 522;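 active = activation above the mean activation of all tested compounds plus 3 SD, cut at about 50% in these data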
Target sequence (Q13285 whole entry, looked up, the tested form may be a part): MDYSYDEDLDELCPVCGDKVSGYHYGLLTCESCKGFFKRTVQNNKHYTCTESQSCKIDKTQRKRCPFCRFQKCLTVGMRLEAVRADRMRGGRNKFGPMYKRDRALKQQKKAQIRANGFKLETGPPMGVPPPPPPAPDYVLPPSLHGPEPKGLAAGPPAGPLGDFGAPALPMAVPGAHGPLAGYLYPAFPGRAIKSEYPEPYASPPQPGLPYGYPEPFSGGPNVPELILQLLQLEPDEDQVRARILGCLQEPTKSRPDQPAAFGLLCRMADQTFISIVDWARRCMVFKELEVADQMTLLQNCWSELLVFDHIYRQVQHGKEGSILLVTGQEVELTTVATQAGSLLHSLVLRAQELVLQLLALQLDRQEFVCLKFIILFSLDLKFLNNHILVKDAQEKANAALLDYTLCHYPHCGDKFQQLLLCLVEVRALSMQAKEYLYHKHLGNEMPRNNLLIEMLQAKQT
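Test system: CHO-K1 cells co-transfected with Gal4 DBD–human SF-1 LBD, 5xGal4 luciferase reporter. Quantity: 4,000 cells per well. Compound: 10 µM only. Incubation: compound added 1 h post-seeding, 20 h exposure at 37 °C, 5% CO2. Detection: SteadyLite luciferase luminescence. Replication: one test per compound.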
RORa activator = activates the human nuclear receptor RORA. P35398. CHO-K1 Gal4-RORA LBD luciferase reporter, luminescence; percent increase over mock-subtracted basal signal. activation, % at 10 µM. 65,000 tested, 1.5% active;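 active = activation above the mean of all tested compounds plus 3 SD, cut at about 49% in these data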;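 also: 0% = DMSO-treated RORA cells and 100% = added signal equal to DMSO minus mock-transfected cells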
Hsp90 block = displaces geldanamycin probe from tumor Hsp90 | P07900 | NCI-N417 lysate Hsp90, Cy3B-geldanamycin FP displacement | inhibition, % at 30 µM | 64,000 tested, 0.35% active;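 active = inhibition above 50%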;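 also: 0% = tracer plus lysate wells and 100% = tracer alone without lysate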
JNK3 inh = inhibitors of human JNK3 kinase; P53779; purified JNK3 kinase activity, HTS; inhibition, % at 8 µM; 60,000 tested, 0.61% active; AID 746; in the data active = inhibition above about 17%;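 also: 0% = DMSO and 100% = reference inhibitor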
MKP-1 inh = human dual specificity phosphatase 1 inhibition; P28562; recombinant MKP-1, OMFP hydrolysis fluorescence; inhibition, %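 (compounds tested at a single concentration somewhere between 10 and 100 µM)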; 65,000 tested, 0.15% active; AID 374;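 active = inhibition above about 50%, limit read from the data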;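 also: 0% = DMSO max control wells and 100% = wells with enzyme stopped by NaOH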
* hit, by the source's call; · = no result given.

SMILES	Cdc25B inh	SF1 activator	RORa activator	Hsp90 block	JNK3 inh	MKP-1 inh
Cc1ccc(C(=O)C2CCN(CC(=O)Nc3ccc(N(C)C)cc3)CC2)cc1	6	-18	33	-2	-4	9
CC(N=C(NC#N)Nc1ccncc1)C(C)(C)C (configuration not stated)	·	·	·	0	·	·
C/C(N)=C(/C#N)C(=O)CSc1nnc(-c2ccc(OC(F)F)cc2)o1	-8	63*	40	-1	-3	5
COc1ccccc1-c1nc(-c2ccc(Br)cc2)no1	-3	27	20	0	2	4
O=C(c1ccccc1)c1ccc(N2CCOCC2)c(F)c1	-8	46	74*	-2	-3	-10
O=C(NCc1ccccc1)c1noc2c1CCCCC2	8	52*	30	-2	11	-1
CC1=C(C(=O)OC2CCCCCCC2)C(c2ccc(O)cc2)NC(=O)N1 (configuration not stated)	-14	-19	-11	-2	22*	10
COC(=O)C1=[N+]([O-])OC(C(=O)OC)C1c1c[nH]c2ccccc12 (configuration not stated)	-6	-5	8	-4	3	-18
O=C(NC1CCS(=O)(=O)C1)c1ccc(-c2ccc(Br)cc2)o1 (configuration not stated)	-9	37	21	1	4	25
COc1ccc(N/C(C)=C2/C(=O)C(=O)N(CCO)C2c2ccc(Br)cc2)cc1 (configuration not stated)	3	4	9	0	2	-21
CCOC(=O)c1sc(NC(=O)c2ccc(Br)o2)cc1C	-10	69*	69*	·	·	4
CC1(C)Cc2nc3sc4c(=O)[nH]cnc4c3cc2CS1	-8	63*	12	-23	0	12
O=C(CC1(C(F)(F)F)OCCO1)Nc1ccc2c(c1)OCO2	-11	5	9	0	-1	-3
COC(=O)c1sc(NC(=O)c2ccco2)nc1C	-17	50*	28	-2	5	-17
O=C(CCN1C(=O)c2ccccc2C1=O)Nc1ccc(F)cc1	-20	-4	9	-2	3	-10
COc1cccc2cc(-c3cn4cccc(C)c4n3)c(=O)oc12	2	53*	24	-11	-9	0
O=C(c1ccco1)N1CCN(c2cc(=O)n(C3CCCCC3)c(=O)[nH]2)CC1	65*	-3	-12	3	-4	1
COc1ccc(C(=O)NCc2cn3c(C)csc3n2)cc1OC	-4	5	-2	-3	17*	-5
COc1cc(NCCCCN)c2ncccc2c1	·	·	·	27	·	·
COc1ccc(C)cc1-n1nnnc1SCc1nc2ccccc2s1	-11	110*	50*	-5	-2	5
Cc1ccc2nc(N3CCOCC3)c3nncn3c2c1	-10	7	-1	-1	1	5
CCSc1nnc(NC(=O)c2cc(C)oc2C)s1	-4	76*	60*	2	1	9
O=C(NCc1ccccc1F)C1CCCN(C(=O)NC2CCCCC2)C1 (configuration not stated)	-9	14	4	1	5	-4
CCOC(=O)c1cnc(-c2ccccc2)nc1N	-1	64*	48	-1	2	6
CNC(=O)[C@H]1O[C@@H](n2cnc3c(NCc4ccc(N)cc4)ncnc32)C(O)[C@H]1O (some centres not stated)	·	·	·	0	·	·
SMILES	Cdc25B inh	SF1 activator	RORa activator	Hsp90 block	JNK3 inh	MKP-1 inh
Cc1nc(NCc2ccco2)c(C#N)c2c1COC(C)(C)C2	0	2	-6	-5	31*	26
COc1cccc2cc(C(=O)Nc3cccc(C)n3)c(=O)oc12	7	73*	58*	-7	2	14
C=CCOn1c(=O)c(C)[n+]([O-])c2ccccc21	-7	0	0	-7	4	4
Cn1c(C(=O)NCC2CCCO2)cc2oc3ccccc3c21 (configuration not stated)	-2	50*	59*	3	2	-7
Cc1cc(NCCN2CCOCC2)n2ncc(-c3ccc(Cl)cc3)c2n1	9	-5	-5	1	-3	19
CC(=O)N=C(N)Sc1nc2ccccc2[nH]1	14	98*	31	-4	-3	-9
O=C(c1ccco1)N1CCN(CC(O)Cn2c3ccccc3c3ccccc32)CC1 (configuration not stated)	-10	5	-4	-3	·	30
